The values that follow come from ChEMBL document CHEMBL1142985, “Antineoplastic agents. 550. Synthesis of 10b(s)-epipancratistatin from (+)-narciclasine” (2007).

Assay type in all cases: functional
One assay relates to MCF7. The experiment in a line: Growth inhibition of human MCF7 cells after 48 hrs. As to conditions: MCF7, 48 h. Put shortly:
(§1)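 NCI sulforhodamine B assay. Cells in 5% fetal bovine serum/RPMI1640 seeded, grown 24 h, then exposed to serial compound dilutions for 48 h. Fixed with trichloroacetic acid, stained with sulforhodamine B, optical density read on a plate reader. GI50 taken as the concentration causing a 50% reduction in net protein increase.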

The test system of a further assay is KM-20L2. The experiment in a line: Growth inhibition of human KM20L2 cells after 48 hrs. As to conditions: KM-20L2, 48 h. In short, it runs like this:
as §1

The test system of another assay is SF-268. The experiment in a line: Growth inhibition of human SF268 cells after 48 hrs. As to conditions: SF-268, 48 h. Put shortly: as §1
In another assay the test system is BXPC-3. In words: Growth inhibition of human BXPC3 cells after 48 hrs. Conditions: BXPC-3, 48 h. In short, it runs like this: as §1
The subject of a further assay is DU-145. In words: Growth inhibition of human DU145 cells after 48 hrs. As to conditions: DU-145, 48 h. Put shortly:
as §1

In the next assay the test system is NCI-H460. In words: Growth inhibition of human NCI-H460 cells after 48 hrs. Conditions: NCI-H460, 48 h. Put shortly:
as §1

The subject of another assay is P388. The experiment in a line: Growth inhibition of murine P388 cells after 48 hrs. Conditions: Mus musculus, P388, 48 h; read-out: ED50 (the source's name). Put shortly:
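Mouse leukemia P388 cells held 24 h in 10% horse serum/Fisher medium, then incubated 48 h with serial compound dilutions. Cell numbers counted on a Coulter particle counter; ED50 taken as the concentration giving 50% growth inhibition.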

≈ marks a conversion by molar mass, not a printed value.

As a reminder, the GI50 is the concentration at which growth is held to half of that of the control. For `CC(=O)O[C@@H]1[C@@H](OC(C)=O)[C@H](O)[C@@]2(O)c3cc4c(c(O)c3C(=O)N[C@H]2[C@@H]1OC(C)=O)OCO4`, the concentration for 50% growth inhibition (GI50) in the assay with MCF7, with KM-20L2, with SF-268, in the assay on BXPC-3, in the assay on DU-145 and in the assay with NCI-H460 was greater than 10 µg/mL each time. Also, the EC50 in the assay on P388 is greater than 10 µg/mL.

As to `CC(=O)O[C@H]1[C@@H](OC(C)=O)[C@@H]2NC(=O)c3c(cc4c(c3O)OCO4)[C@@]23OC(=S)O[C@H]3[C@@H]1OC(C)=O`, the concentration for 50% growth inhibition (GI50) in the assay with MCF7, in the assay with KM-20L2, in the assay with SF-268, in the assay with BXPC-3, in the assay with DU-145 and in the assay with NCI-H460 was greater than 1 µg/mL each time. Moreover, the EC50 with P388 is greater than 1 µg/mL.

For the compound `CC(=O)O[C@@H]1[C@@H](OC(C)=O)[C@H](OC(C)=O)[C@H]2c3cc4c(c(O)c3C(=O)N[C@H]2[C@@H]1OC(C)=O)OCO4`, the GI50 amounted to 2 µg/mL (≈ 4.05 µM) in the assay on MCF7; 1.8 µg/mL (≈ 3.65 µM) in the assay with KM-20L2; 3 µg/mL (≈ 6.08 µM) with SF-268; 1.8 µg/mL (≈ 3.65 µM) in the assay with BXPC-3; 1.4 µg/mL (≈ 2.84 µM) in the assay on DU-145; 1.3 µg/mL (≈ 2.63 µM) in the assay on NCI-H460. Also, in the assay on P388, the EC50 stood at 0.2 µg/mL (≈ 0.405 µM).

Take `O=C1N[C@H]2[C@H](O)[C@H](O)[C@@H](O)[C@H](O)[C@H]2c2cc3c(c(O)c21)OCO3`: the 50% growth inhibitory concentration (GI50) in the assay on MCF7 came out at 0.27 µg/mL (≈ 0.83 µM); in the assay with KM-20L2, 0.31 µg/mL (≈ 0.953 µM); in the assay with SF-268 it was 0.26 µg/mL (≈ 0.799 µM); with BXPC-3 it was 0.32 µg/mL (≈ 0.984 µM); in the assay with DU-145, 0.21 µg/mL (≈ 0.646 µM); in the assay on NCI-H460 it was 0.23 µg/mL (≈ 0.707 µM). Further, the EC50 in the assay with P388 is 0.14 µg/mL (≈ 0.43 µM).

On to `CC(=O)O[C@@H]1[C@@H](OC(C)=O)[C@H](O)[C@H]2c3cc4c(c(O)c3C(=O)N[C@H]2[C@@H]1OC(C)=O)OCO4`, for which the concentration for 50% growth inhibition (GI50) in the assay on MCF7, with KM-20L2, in the assay with SF-268, with BXPC-3, in the assay with DU-145 and with NCI-H460 was greater than 1 µg/mL throughout. Moreover, the EC50 in the assay on P388 was greater than 1 µg/mL.

For the compound `COC(=O)C(=O)Oc1c2c(cc3c1C(=O)N(C(=O)C(=O)OC)[C@H]1[C@H](OC(C)=O)[C@H](OC(C)=O)[C@@H](OC(C)=O)[C@H](OC(C)=O)[C@@]31OC(=O)C(=O)OC)OCO2`, the GI50 in the assay with MCF7, with KM-20L2, in the assay on SF-268, in the assay on BXPC-3, with DU-145 and with NCI-H460 was greater than 10 µg/mL each time. In the assay with P388, the EC50 is greater than 10 µg/mL.

As for `CC(=O)Oc1c2c(cc3c1C(=O)N[C@H]1[C@H](OC(C)=O)[C@H](OC(C)=O)[C@@H](OC(C)=O)[C@H](O)[C@@]31O)OCO2`, the 50% growth inhibitory concentration (GI50) in the assay with MCF7 is 5.2 µg/mL (≈ 10.2 µM); with KM-20L2 it was 3.6 µg/mL (≈ 7.07 µM); in the assay with SF-268, 9.9 µg/mL (≈ 19.4 µM); in the assay with BXPC-3, 14.4 µg/mL (≈ 28.3 µM); in the assay with DU-145, 4.3 µg/mL (≈ 8.44 µM); with NCI-H460, greater than 10 µg/mL. The EC50 with P388 amounted to 1.7 µg/mL (≈ 3.34 µM).

For `CC(=O)Oc1c2c(cc3c1C(=O)N[C@H]1[C@H](OC(C)=O)[C@H](OC(C)=O)[C@@H](OC(C)=O)[C@H](OC(C)=O)[C@@]31O)OCO2`, the concentration for 50% growth inhibition (GI50) with MCF7, in the assay with KM-20L2, with SF-268, in the assay with BXPC-3, in the assay with DU-145 and in the assay with NCI-H460 was greater than 10 µg/mL in each case. In addition, the EC50 in the assay with P388 came out at 8.9 µg/mL (≈ 16.1 µM).

Consider `CC(=O)O[C@@H]1[C@H](OC(C)=O)[C@@H](OC(C)=O)C=C2c3cc4c(c(O)c3C(=O)N[C@H]21)OCO4`, for which the GI50 with MCF7 was determined as 0.06 µg/mL (≈ 0.138 µM); in the assay on KM-20L2 it was 0.051 µg/mL (≈ 0.118 µM); with SF-268, 0.16 µg/mL (≈ 0.369 µM); with BXPC-3 it was 0.011 µg/mL (≈ 0.0254 µM); in the assay on DU-145, 0.028 µg/mL (≈ 0.0646 µM); in the assay with NCI-H460 it was 0.033 µg/mL (≈ 0.0761 µM). Also, the EC50 in the assay with P388 worked out at 0.013 µg/mL (≈ 0.03 µM).

Take `CC(=O)O[C@H]1[C@@H](OC(C)=O)[C@@H]2NC(=O)c3c(cc4c(c3O)OCO4)[C@@]23OC(=O)O[C@H]3[C@@H]1OC(C)=O`: the 50% growth inhibitory concentration (GI50) in the assay with MCF7 came to 4.9 µg/mL (≈ 9.93 µM); with KM-20L2 it was 2.8 µg/mL (≈ 5.68 µM); with SF-268 it was 7.5 µg/mL (≈ 15.2 µM); with BXPC-3, 3.1 µg/mL (≈ 6.28 µM); in the assay with DU-145, 1.5 µg/mL (≈ 3.04 µM); with NCI-H460 it was 2.9 µg/mL (≈ 5.88 µM). In addition, in the assay on P388, the EC50 was found to be 1.5 µg/mL (≈ 3.04 µM).

Regarding `CC(=O)Oc1c2c(cc3c1C(=O)N[C@@H]1C3=C[C@H](OC(C)=O)[C@@H](OC(C)=O)[C@H]1OC(C)=O)OCO2`, the GI50 was found to be 0.088 µg/mL (≈ 0.185 µM) in the assay with MCF7; 0.043 µg/mL (≈ 0.0904 µM) in the assay on KM-20L2; 0.055 µg/mL (≈ 0.116 µM) with SF-268; 0.16 µg/mL (≈ 0.337 µM) in the assay on BXPC-3; 0.023 µg/mL (≈ 0.0484 µM) in the assay with DU-145; 0.28 µg/mL (≈ 0.589 µM) in the assay on NCI-H460. In addition, the EC50 in the assay on P388 amounted to 0.027 µg/mL (≈ 0.0568 µM).

In the case of `O=C1N[C@@H]2C(=C[C@H](O)[C@@H](O)[C@H]2O)c2cc3c(c(O)c21)OCO3` [NARCICLASINE], the concentration for 50% growth inhibition (GI50) in the assay on MCF7 was 0.0032 µg/mL (≈ 0.0104 µM); with KM-20L2, 0.0032 µg/mL (≈ 0.0104 µM); with SF-268, 0.0031 µg/mL (≈ 0.0101 µM); in the assay with BXPC-3 it was 0.0035 µg/mL (≈ 0.0114 µM); in the assay with DU-145, 0.0032 µg/mL (≈ 0.0104 µM); with NCI-H460 it was 0.0084 µg/mL (≈ 0.0273 µM). Also, the EC50 in the assay on P388 amounted to 0.0012 µg/mL (≈ 0.00391 µM).

Consider `O=C1N[C@H]2[C@H](O)[C@H](O)[C@@H](O)[C@H](O)[C@@H]2c2cc3c(c(O)c21)OCO3` [PANCRATISTATIN], for which the GI50 in the assay with MCF7 was 0.023 µg/mL (≈ 0.0707 µM); in the assay with KM-20L2 it was 0.025 µg/mL (≈ 0.0769 µM); in the assay with SF-268, 0.014 µg/mL (≈ 0.043 µM); with BXPC-3, 0.02 µg/mL (≈ 0.0615 µM); in the assay with DU-145 it was 0.015 µg/mL (≈ 0.0461 µM); in the assay with NCI-H460, 0.032 µg/mL (≈ 0.0984 µM). Besides, the EC50 with P388 was 0.017 µg/mL (≈ 0.0523 µM).
